Screening data deposited in PubChem BioAssay by Broad Institute.
CAL PDZ FP-1 = blocks peptide binding to the human CAL PDZ domain; Q9HD26; inhibition, % at 24.9 µM; 0.92% of 300,000 active; purified CAL PDZ, TMR-peptide fluorescence polarization, 1 h;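 active means mean inhibition of at least 30% with at least half of replicates also reaching 30%; inconclusive means no clear call, values can overlap the other calls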
RAD52 inh = inhibitors of human RAD52 DNA annealing; recombinant RAD52 DNA annealing, FRET fluorescence; P43351; inhibition, % at 18.7 µM; 0.46% of 360,000 active;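 active means every replicate showing at least 50% inhibition; inconclusive means mean inhibition at least 50% but not in every replicate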
CAL PDZ FP-2 = inhibitors of human CAL PDZ peptide binding; 0.02% of 330,000 active; AID 504414; Q9HD26; purified CAL PDZ, TMR-peptide fluorescence polarization, 1 h; inhibition, % at 20 µM;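 active means highest replicate inhibition of at least 40%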
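Material – purified CerCALP PDZ construct · Detection – FP readout, S and P plane fluorescence · Measure – percent inhibition from loss of millipolarization · Controls – unlabelled peptide for full inhibition, DMSO wells as neutral · Probe or stimulus – TMR-labelled reporter peptide T*-PRC34 bound in PDZ groove · Times – 1 h at RT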
ERp5 inh = inhibitors of human ERp5 | inhibition, % at 9.99 µM | ERp5 insulin aggregation, absorbance 650 nm, 90 min | 0.05% of 350,000 active | Q15084;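 active means mean replicate inhibition above about 25%, with every replicate also reaching it, limit read from the data, passing the limit was not always enough; inconclusive means only one of those two criteria met; inactive means neither criterion met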
RAD54 branch = RAD54 (human) branch migration inhibition. Q92698. RAD54 Holliday junction branch migration, FAM/BHQ fluorescence. inhibition, % at 10.4 µM. 0.14% of 360,000 active;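 active means mean normalized replicate activity at least 40 and at least half of replicates scoring 40 or more; inconclusive means only one of the two criteria met; inactive means mean below 40 and under half of replicates reaching 40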;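 further: inhibitors cause a drop in the FAM fluorescence signal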
PDI turbidity = inhibitors of human protein disulfide isomerase; 0.052% of 350,000 active; AID 588391; PDI insulin aggregation turbidity, A650, 90 min; inhibition, % at 10 µM;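 active means mean inhibition across replicates of 30% or more, whatever share of single replicates reach that level; inconclusive means mean inhibition below 30% while every single replicate reaches 30%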
Target sequence (P07237 whole entry, looked up): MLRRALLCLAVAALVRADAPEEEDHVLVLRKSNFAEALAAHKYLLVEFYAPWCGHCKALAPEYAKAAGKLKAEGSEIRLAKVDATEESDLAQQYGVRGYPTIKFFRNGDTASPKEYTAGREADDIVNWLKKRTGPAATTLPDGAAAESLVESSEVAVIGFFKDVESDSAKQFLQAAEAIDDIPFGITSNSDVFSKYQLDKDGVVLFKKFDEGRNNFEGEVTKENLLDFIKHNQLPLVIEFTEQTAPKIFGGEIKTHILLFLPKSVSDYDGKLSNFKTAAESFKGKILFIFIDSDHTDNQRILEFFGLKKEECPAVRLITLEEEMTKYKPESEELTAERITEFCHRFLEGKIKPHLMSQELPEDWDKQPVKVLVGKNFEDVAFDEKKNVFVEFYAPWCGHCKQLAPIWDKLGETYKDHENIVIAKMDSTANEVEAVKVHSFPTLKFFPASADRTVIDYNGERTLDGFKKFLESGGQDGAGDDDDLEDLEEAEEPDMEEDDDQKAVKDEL
RAD52 DNA ctr = DNA binding artifact in RAD52 counter-screen; 8% of 1,000 active; AC50, µM; shares compounds with RAD52 inh; Salmon sperm DNA/acridine orange FP displacement;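 active means fitted half-maximal concentration for signal loss at or below twice the highest dose tested, in every separate run, actives reach about 64 µM in these data; inconclusive means runs disagree, or flat partial signal loss, or poor fit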
Numbers stand for hits; . = inactive; ? = inconclusive; / = not tested or not shown. Shown are actives, neighbours in structure and some others; about 1% of the full set was active somewhere.

SMILES	CAL PDZ FP-1	RAD52 inh	CAL PDZ FP-2	ERp5 inh	RAD54 branch	PDI turbidity	RAD52 DNA ctr
CN=C(C[N+](=O)[O-])NCCSCc1ccc(CN(C)C)o1	.	57.1	.	.	.	.	.
CCC(=O)c1ccc2c(c1)N(CCCN(C)C)c1ccccc1S2	.	69.7	.	.	.	.	.
CC(C)CCNCC(O)CON=C1c2ccccc2-c2ccccc21 (centres undefined)	.	66	.	.	/	.	.
Cc1nc(Cl)sc1C(=O)Nc1cccc(Cl)c1	.	.	/	.	.	.	/
Cc1c(NS(=O)(=O)c2ccccc2F)c(=O)n(-c2ccccc2)n1C	.	.	.	.	.	.	/
NC(=S)NN=C1c2cc(OCCN3CCOCC3)ccc2-c2ccc(OCCN3CCOCC3)cc21	.	87	.	.	/	.	.
CN(C)CCNC(=O)c1cccc(-c2cnc3c(NC=O)cc(-c4cc(F)c(F)c(F)c4)cn23)c1	/	67	/	.	.	.	.
CN1CCN(C2CCN(Cc3ccc(O)c4ncccc34)CC2)CC1	.	92	.	.	.	.	.
CCN(CC)CCOC(=O)c1ccc(N/C=C(/C#N)c2nc(-c3ccc(OC)c(OC)c3)cs2)cc1	.	70	.	.	/	.	.
COc1cc2c3c(cccc3c1)C(=O)N(CCN1CCCC1)C2=O	/	71.1	/	.	105.5	.	31.2µM
CN(C)CCCNC(=O)c1ccc(-c2cc(O)c3ncccc3c2)cc1	.	101.1	.	.	.	.	.
COc1cc(/C=C/c2cc[n+](C)cc2)ccc1OCC(=O)Nc1ccc(Cl)c(Cl)c1	.	69	.	.	.	.	.
COc1ccc(-c2nc3c(C(=O)NCCN(C)C)cccc3c3ccccc23)cc1	.	101	.	.	/	.	?
COC(=O)c1ccc(NC(=S)NNC(=O)CC(C)C)cc1	.	/	.	/	.	.	/
COc1ccc(-c2cn3ccccc3n2)cc1[N+](=O)[O-]	.	.	.	.	/	.	/
CC(C)NC(=O)N(C)C[C@@H]1Oc2cc(-c3ccncc3)ccc2S(=O)(=O)N([C@H](C)CO)C[C@H]1C	/	.	/	.	.	/	/
C/C(=N\NC(=O)Nc1ccccc1)c1ccccc1	.	100	.	.	.	.	.
O=C1Nc2cc(C(=O)NCCCN3CCCC3)ccc2S/C1=C\c1ccccc1	.	84.2	.	.	.	.	.
C(=C\c1ccc2ccccc2n1)/c1ccccc1	.	.	.	.	.	.	/
COc1ccc(C)c2sc(N(CCN(C)C)C(=O)c3cccc(N4C(=O)CCC4=O)c3)nc12	/	70	.	.	/	.	.
O=C(Cc1cccnc1)N[C@H]1CC[C@H](CCn2cc(-c3ccccc3F)nn2)O[C@@H]1CO	/	.	/	.	.	/	/
CN(C)CCNC(=O)c1cccc2nc3c(ccc4ccccc43)nc12	.	95	.	.	/	.	14µM
Cc1ccc2nc(N(CCCN(C)C)C(=O)c3ccc(S(=O)(=O)N4CCCCCC4)cc3)sc2c1	.	61	.	.	.	.	.
Cc1ccc(NC(=O)C(c2ccc(Cl)cc2)N2CCCCC2)cc1 (centres undefined)	.	/	.	/	.	.	/
CCn1cc(C(=O)O)c(=O)c2cc(F)c(N3CCN(C)CC3)cc21	.	.	.	.	.	/	/
SMILES	CAL PDZ FP-1	RAD52 inh	CAL PDZ FP-2	ERp5 inh	RAD54 branch	PDI turbidity	RAD52 DNA ctr
O=C(CSc1nc2c(sc3ccccc32)c(=O)n1Cc1ccco1)NCC1CCCO1 (centres undefined)	.	/	.	/	.	.	/
CCCC#Cc1ccc2c(c1)[C@@H]1[C@@H](CCN1S(=O)(=O)c1ccccc1OC)[C@@H](CO)N2	/	.	/	.	/	/	/
CC(=O)N(C)C[C@@H]1Oc2ncc(C3=CCCC3)cc2C(=O)N([C@@H](C)CO)C[C@H]1C	/	.	/	.	.	/	/
CC(Sc1nnc(NC(=O)c2cc3ccccc3oc2=O)s1)c1ccccc1 (centres undefined)	/	53	.	.	.	.	.
COc1ccc(OC)c(N(C(=O)c2snc(C(N)=O)c2N)C(C(=O)NCc2ccccc2)c2ccc(O)cc2)c1 (centres undefined)	.	.	.	.	.	.	/
O=C(C[C@@H]1CC[C@H](NC(=O)Cc2ccccn2)[C@@H](CO)O1)NCCCN1CCOCC1	/	.	/	.	.	/	/
COc1ccc(CC(=O)Nc2c(C(=O)N3CCN(c4ncccn4)CC3)oc3ccccc23)cc1OC	.	.	.	.	.	.	/
O=C(C[C@@H]1C=C[C@@H](NS(=O)(=O)c2ccc(F)cc2)[C@H](CO)O1)NCCc1ccncc1	/	.	/	.	.	/	/
CCCCCCCC[n+]1cccc(C(=O)N(CC)CC)c1	.	.	.	.	/	.	/
c1ccc(Nc2ccc(NCCc3c[nH]c4ccccc34)cc2)cc1	/	78	/	.	/	/	.
CN(C)CCCN(C(=O)/C=C/c1cccs1)c1nc2ccc(F)cc2s1	.	58	.	.	.	.	.
O=C(/C=C/c1ccccc1Cl)N(Cc1ccccc1)C1CCS(=O)(=O)C1 (centres undefined)	.	/	.	/	/	.	/
CCCCCCCCCCCCCCCC[n+]1cccc(C(=O)N(CC)CC)c1	.	88	.	.	.	.	.
C#CCOCCOCCOCCNc1nc(N2CCN(C(=O)[C@H](CCCCN)n3cc(CN)nn3)CC2)nc(N2CCN(C(=O)[C@H](CCC(=O)O)n3cc([C@@H](N)CCCCN)nn3)CC2)n1	.	61	.	.	.	.	.
Cc1cccc(C(=O)NNC(=O)c2ccc(NC(=O)C(C)(C)C)cc2)c1	/	.	.	.	.	.	/
CCCn1c(O)c(N=NC(=O)CNC(=O)/C=C/c2ccc(OC)cc2)c2ccccc21	.	.	.	.	.	.	/
O=C(Nc1ccc(N2CCCC2)cc1)c1cccc(-c2cc3ccccc3oc2=O)c1	.	58	.	.	.	.	.
O=C(COC(=O)c1cc(=O)c2ccccc2o1)NCc1ccc(Cl)cc1	/	.	/	.	.	.	/
C#CCOCCOCCOCCNc1nc(N2CCN(C(=O)CCCCCCCCCCNC(=O)[C@H](CCCCN)n3cc(CCO)nn3)CC2)nc(N2CCN(C(=O)CCCCCCCCCCNC(=O)[C@H](CCCCN)n3cc(CCCC(=O)O)nn3)CC2)n1	.	52	.	.	.	.	.
Cc1ccc(C)c(NNC(=O)C(=O)NNc2cc(C)ccc2C)c1	/	.	/	.	.	.	/
CO[C@H]1CN(C)C(=O)c2cc(NC(=O)Nc3ccccc3Cl)ccc2OC[C@H](C)NC[C@H]1C	/	.	/	.	.	/	/
Cc1noc(C)c1S(=O)(=O)Nc1ccc2c(c1)C(=O)N([C@H](C)CO)C[C@@H](C)[C@@H](CN(C)C(=O)Nc1ccc(C(F)(F)F)cc1)OCCCC[C@@H](C)O2	/	.	/	.	.	/	/
Cc1ccccc1NC(=O)CCCCC(=O)Nc1ccccc1C	.	.	.	.	.	.	/
O=C1OC(c2ccccc2)(c2ccc(O)cc2)c2ccccc21 (centres undefined)	.	.	.	.	.	.	/
COc1ccc(OCC(O)CN2CCC(CN3C(=O)c4cccc5cccc(c45)C3=O)CC2)cc1 (centres undefined)	.	96.0	.	.	/	.	.
